These results are taken from ChEMBL document CHEMBL4196194, “De Novo Design of α-Helical Lipopeptides Targeting Viral Fusion Proteins: A Promising Strategy for Relatively Broad-Spectrum Antiviral Drug Discovery” (J Med Chem, 2018).

The structures appear in SMILES notation. Active and inactive are the calls of the source. The calls are words filed in the database; no cut-off is given here. Where a SMILES comes first, the peptide text is derived from it. [ ]: non-standard residue; d: D form. The star is where a group is joined. Palmitoyl = CCCCCCCCCCCCCCCC(=O)*; X1 = O=[N+]([O-])c1ccc(*)c2onnc12; βAla = NCCC(=O)O

One data set relates to Lipid bilayer. Nature of the data set: Binding affinity to POPC LUV liposome system at 15 uM. In a few lines: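 Isothermal titration calorimetry at 25 °C. POPC large unilamellar vesicles (13 mM in the syringe) were titrated into peptide in the cell (15 μM) over 20 injections, 120 s apart, with stirring at 750 rpm. The binding constant was derived from the heat released during peptide–lipid binding.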

In data set [1] the test system is Influenza A virus. The experiment in a line: Antiviral activity against Influenza A virus (A/Puerto Rico/8/1934(H1N1)) infected in HEK293T cells assessed as inhibition of viral replicon activity up to 40 uM incubated for 30 hrs by dual-Glo luciferase assay. Type of data set: functional, organism-based. Summed up: (§1)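 HEK293T cells (2.5 × 10^4/well) transfected with plasmids for NP, PB1, PB2, PA plus p0LN-S-Luc firefly and pRL-SV40 Renilla reporters; serially diluted compound added 6 h post-transfection, luciferase read after 30 h by Dual-Glo. Activity = firefly/Renilla ratio; % inhibition normalized to positive and negative controls, curve-fitted; three independent measurements.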
(A replicon is a self-replicating genome or part of one, used to study replication in cells.)

Data set [2] has as its system Middle East respiratory syndrome-related coronavirus. The experiment in a line: Antiviral activity against MERS-CoV pseudovirus infected in human HuH7 cells treated with 30 mins pre-treated pseudovirus/compopund mixture and measured after 48 hrs by luciferase reporter assay. Format: functional, organism-based. In a few lines: (§2)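 Serially diluted peptide premixed with MERS-CoV pseudovirus 30 min at 37 °C, then added to Huh-7 cells; medium replaced at 12 h postinfection and cells cultured a further 48 h at 37 °C before luciferase read-out.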
(A reporter such as luciferase makes a cellular process visible.)

The test system is the same in data set [3]. Nature of the data set: Antiviral activity against MERS-CoV pseudovirus infected in human HuH7 cells treated with 30 mins pre-treated pseudovirus/compopund mixture up to 40 uM and measured after 48 hrs by luciferase reporter assay. Format: functional, organism-based. Summed up: as §2
The subject of data set [4] is Influenza A virus. The experiment in a line: Antiviral activity against Influenza A virus (A/Puerto Rico/8/1934(H1N1)) infected in HEK293T cells assessed as inhibition of viral replicon activity incubated for 30 hrs by dual-Glo luciferase assay. Type of data set: functional, organism-based. In a few lines: as §1
Data set [5] deals with Influenza A virus. Nature of the data set: Antiviral activity against influenza A virus Hong Kong/8/1968(H3N2) infected in HEK293T cells assessed as inhibition of viral replicon activity incubated for 30 hrs by dual-Glo luciferase assay. Format: functional, organism-based. Summed up: as §1
Data set [6] is described as follows: Drug distribution in cell membrane of MDCK cells incubated for 0.5 hrs by confocal microscopy. Format: ADME, cell-based, Canis lupus familiaris. Conditions: dog. Summed up: (§3)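 MDCK cells were pre-stained with 100 nM LysoTracker Red for 1.5 h and washed. They were then given 5 μM NBD-labelled lipopeptide in phenol-red-free DF-12 at 37 °C, 5% CO2. Confocal imaging with a 20× objective was done at 10 min, 30 min, 1 h, 2 h and 4 h. Peptide was read in the FITC channel and acidic compartments in the red channel, with colocalization assessed on merged images.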

Data set [7] can be described thus: Drug distribution in acidic vesicles intracellular compartments of MDCK cells incubated for 1 hrs by LysoTracker Red DND-99 staining based confocal microscopy. Type of data set: ADME, cell-based, Canis lupus familiaris. Conditions: dog. In a few lines: as §3
Data set [8] is described as follows: Drug distribution in acidic vesicles intracellular compartments of MDCK cells incubated for 4 hrs by LysoTracker Red DND-99 staining based confocal microscopy. Format: ADME, cell-based, Canis lupus familiaris. Conditions: dog. Summed up: as §3

On to `CC[C@H](C)[C@H](NC(C)=O)C(=O)N[C@@H](CCC(=O)O)C(=O)N[C@@H](CCC(=O)O)C(=O)N[C@H](C(=O)N[C@@H](CCC(N)=O)C(=O)N[C@@H](CCCCN)C(=O)N[C@@H](CCCCN)C(=O)N[C@H](C(=O)N[C@@H](CCC(=O)O)C(=O)N[C@@H](CCC(=O)O)C(=O)N[C@H](C(=O)N[C@@H](CCC(N)=O)C(=O)N[C@@H](CCCCN)C(=O)N[C@@H](CCCCN)C(=O)N[C@H](C(=O)N[C@@H](CCC(=O)O)C(=O)N[C@@H](CCC(=O)O)C(=O)N[C@H](C(=O)N[C@@H](CCC(N)=O)C(=O)N[C@@H](CCCCN)C(=O)N[C@@H](CCCCN)C(=O)N[C@H](C(=O)N[C@@H](CCC(=O)O)C(=O)N[C@@H](CCC(=O)O)C(=O)N[C@H](C(=O)N[C@@H](CCC(N)=O)C(=O)N[C@@H](CCCCN)C(=O)N[C@@H](CCCCN)C(=O)N[C@H](C(=O)N[C@@H](CCC(=O)O)C(=O)N[C@@H](CCC(=O)O)C(=O)N[C@H](C(=O)N[C@@H](CCC(N)=O)C(=O)N[C@@H](CCCCN)C(=O)N[C@@H](CCCCN)C(=O)NCCC(=O)N[C@@H](CCCCNC(C)=O)C(N)=O)[C@@H](C)CC)[C@@H](C)CC)[C@@H](C)CC)[C@@H](C)CC)[C@@H](C)CC)[C@@H](C)CC)[C@@H](C)CC)[C@@H](C)CC)[C@@H](C)CC` (Ac-IEEIQKKIEEIQKKIEEIQKKIEEIQKKIEEIQKK[βAla]K(Ac)-NH2), for which the outcome (in the data set on Lipid bilayer; in data set [2]; in data set [3]) was inactive. For the same molecule, in the data set with Influenza A virus [1], the inhibition entry was “inactive”.

In the case of `CCCCCCCCCCCCCCCC(=O)NCCCC[C@H](NC(=O)CCNC(=O)[C@H](CCCCN)NC(=O)[C@H](CCCCN)NC(=O)[C@H](CCC(N)=O)NC(=O)[C@@H](NC(=O)[C@H](CCC(=O)O)NC(=O)[C@H](CCC(=O)O)NC(=O)[C@@H](NC(=O)[C@H](CCCCN)NC(=O)[C@H](CCCCN)NC(=O)[C@H](CCC(N)=O)NC(=O)[C@@H](NC(=O)[C@H](CCC(=O)O)NC(=O)[C@H](CCC(=O)O)NC(=O)[C@@H](NC(=O)[C@H](CCCCN)NC(=O)[C@H](CCCCN)NC(=O)[C@H](CCC(N)=O)NC(=O)[C@@H](NC(=O)[C@H](CCC(=O)O)NC(=O)[C@H](CCC(=O)O)NC(=O)[C@@H](NC(=O)[C@H](CCCCN)NC(=O)[C@H](CCCCN)NC(=O)[C@H](CCC(N)=O)NC(=O)[C@@H](NC(=O)[C@H](CCC(=O)O)NC(=O)[C@H](CCC(=O)O)NC(=O)[C@@H](NC(=O)[C@H](CCCCN)NC(=O)[C@H](CCCCN)NC(=O)[C@H](CCC(N)=O)NC(=O)[C@@H](NC(=O)[C@H](CCC(=O)O)NC(=O)[C@H](CCC(=O)O)NC(=O)[C@@H](NC(=O)CCNc1ccc([N+](=O)[O-])c2nnoc12)[C@@H](C)CC)[C@@H](C)CC)[C@@H](C)CC)[C@@H](C)CC)[C@@H](C)CC)[C@@H](C)CC)[C@@H](C)CC)[C@@H](C)CC)[C@@H](C)CC)[C@@H](C)CC)C(N)=O` ({X1-βAla}-IEEIQKKIEEIQKKIEEIQKKIEEIQKKIEEIQKK[βAla]K(Palmitoyl)-NH2), the inhibition result in the data set on Influenza A virus [4] and with Influenza A virus [5] was “Active” each time. Moreover, the Drug uptake entry in data set [6], in [7] and in [8] was “Active” throughout.
